Source: PubChem
The list is not random: actives were taken first. Their share in the collection is about 4.6%.
p97 ATPase inh – inhibitors of human p97 ATPase, primary screen, biochemical; Transitional endoplasmic reticulum ATPase (Homo sapiens), P55072; recombinant p97 ATPase, Kinase-Glo ATP luminescence, 3 h; inhibition, % at 8 µM; actives 0.42% (n = 220,000); AID 1481, 2009; in the data active = inhibition above about 15%;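 note: 0% = DMSO vehicle and 100% = wells lacking enzyme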
STAT1 activator – STAT1 signaling activators, primary screen, cell-based, HTS, luciferase reporter. NIH 3T3 STAT1-luciferase reporter, IFN-gamma, luminescence; 100% = IFN-gamma alone, no compound. activation (% of control), % at 5.5 µM. actives 2.6% (n = 200,000);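 active = activation above the screen-wide mean activation plus 3 SD, cut at about 130% in these data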;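 note: raw ratio to IFN-gamma control signal so 100% means no change and 0% no light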
Wee1 degr inh – Wee1 degradation inhibitors, primary screen, cell-based, HeLa, Wee1K328M-luciferase, luminescence; Wee1-like protein kinase (Homo sapiens), P30291; HeLa Luc-Wee1K328M stability; 100% = proteasome inhibitor MG132 effect; actives 1.2% (n = 220,000); reporter increase, % at 5 µM;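 active = activation above the mean of all tested compounds plus 3 SD, set per screening run, cut at about 8.8% in these data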;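 note: cells exposed to compound for 20 h before luminescence read; 0% = DMSO alone and 100% = MG132 at 30 µM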
Target sequence (P30291 whole entry K328M): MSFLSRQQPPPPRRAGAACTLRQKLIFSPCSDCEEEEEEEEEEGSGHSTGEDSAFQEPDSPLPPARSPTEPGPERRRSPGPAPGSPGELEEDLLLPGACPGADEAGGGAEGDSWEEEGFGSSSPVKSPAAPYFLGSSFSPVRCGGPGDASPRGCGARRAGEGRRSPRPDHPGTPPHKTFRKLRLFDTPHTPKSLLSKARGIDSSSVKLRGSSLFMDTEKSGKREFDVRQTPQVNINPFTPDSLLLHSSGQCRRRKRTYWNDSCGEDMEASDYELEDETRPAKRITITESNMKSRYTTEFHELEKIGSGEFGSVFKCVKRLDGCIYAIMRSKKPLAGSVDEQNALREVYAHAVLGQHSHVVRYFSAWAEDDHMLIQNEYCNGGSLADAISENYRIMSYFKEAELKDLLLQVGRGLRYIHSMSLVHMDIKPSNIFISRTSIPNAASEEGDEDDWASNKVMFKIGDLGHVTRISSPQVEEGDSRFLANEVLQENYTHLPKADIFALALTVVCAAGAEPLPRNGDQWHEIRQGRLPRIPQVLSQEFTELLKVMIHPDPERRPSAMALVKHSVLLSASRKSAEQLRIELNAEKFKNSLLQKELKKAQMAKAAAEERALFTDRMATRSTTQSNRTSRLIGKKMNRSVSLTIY
MDM2 E3 inh – MDM2-luciferase reporter signal enhancers, primary screen, MDM2 E3 ligase inhibitor project, cell-based, luminescence, 1536-well; E3 ubiquitin-protein ligase Mdm2 (Homo sapiens), Q00987; cell-based MDM2 ubiquitination luciferase reporter, 2 h; 0 = plate control, 100 = twice control, blank-subtracted; signal enhancement, % at 5 µM; actives 0.11% (n = 210,000); AID 1230, 2008;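 active = signal enhancement of 30% or more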;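 note: luminescence tracks abundance of the self-degrading MDM2-luciferase fusion protein; higher signal means inhibition of MDM2 E3 ligase activity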
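Assay system: stable mammalian line carrying autodegrading MDM2–luciferase fusion reporter; amount: 2000 cells seeded into each well; buffer or medium: DMEM; benchmarks: plate control and blank wells; signal: luciferase luminescence; timing: 2 h compound exposure at 37 °C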
NF-kB expr up – activators of NF-kB expression in neurons, primary screen, cell-based, HTS | human neuronal cells, NF-kB reporter expression; hits give high values | actives 1.6% (n = 190,000) | fold change at 12.5 µM; in the data active = fold change above about 3.3
APP 5'UTR act – activators of APP 5'UTR luciferase reporter, primary screen, SH-SY5Y cells | SH-SY5Y APP 5'UTR luciferase reporter, luminescence; zero percent = DMSO vehicle wells | actives 1% (n = 190,000) | activation, % at 2 µM;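 active = activation above a set limit, based on mean plus 3 SD of controls, cut at about 140% in these data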
An asterisk follows results filed as active; · = not tested or not shown.

SMILES | p97 ATPase inh | STAT1 activator | Wee1 degr inh | MDM2 E3 inh | NF-kB expr up | APP 5'UTR act
COc1ccc(OC)c(Cc2nnc(CCC(=O)N3CCCCC3c3nccs3)o2)c1 (centres undefined) | 2 | 134* | -2 | -18 | 2.3 | 35
CCOc1ccc2oc(-c3ccccc3)c(C(=O)N(C)C)c2c1 | -3 | 103 | 7 | · | 1.1 | -3
Cc1cc(=O)n2[nH]c(-c3ccc(Cl)cc3)cc2n1 | 1 | 143* | -1 | -8 | 2.7 | 24
COc1ccc(-c2csc(Nc3ccccc3)[n+]2CC(O)c2ccc([N+](=O)[O-])cc2)cc1 (centres undefined) | 1 | · | 9.3* | -10 | · | ·
O=c1[nH][nH]cc1C=Nc1ccccc1O | -3 | 82 | -1 | -7 | 6.2* | 22
O=c1c(Cc2c(F)cccc2Cl)c(O)ccn1CCCn1ccnc1 | -5 | 100 | 5 | -3 | 1 | 1
Nc1nc(-c2ccccc2)cn1N | 6 | 112 | -2 | -25 | 1.3 | 25
CC1(C)Cc2ccccc2C2=NNC(=O)C2=N1 | 2 | 139* | -1 | -8 | 0.4 | -1
Cc1ccc(S(=O)(=O)/N=c2\sccn2C)cc1 | 1 | 102 | 1 | -6 | 1.3 | 5
O=C(NCCc1ccccc1)Nc1ccc(Cl)cc1 | -2 | 147* | -1 | -14 | 2.8 | ·
COc1ncccc1-c1nnn(-c2ccccc2)n1 | 0 | 149* | 4 | · | 4.8* | 158*
CC(NC(=O)C1(c2cccs2)CCOCC1)c1ccccc1 (centres undefined) | 2 | 104 | -1 | -13 | 1 | 17
COc1cc(OC)cc(C(=O)/C=C2\Sc3ccccc3N2C)c1 | 0 | 131* | 5 | 20 | 1.8 | 44
CCOC(=O)COc1ccccc1/C=C\[N+](=O)[O-] | -3 | 123 | -2 | -1 | 0.7 | -38
N#C/C(=N\Nc1ccccc1)C(=N)N1CCCCCC1 | 7 | · | 8 | -10 | · | ·
C=CCn1cccc(C(=O)Nc2ccc(OCC)cc2)c1=O | 1 | 115 | -2 | -12 | 2.3 | 9
CCCn1c(N)c(CC)c(=O)[nH]c1=O | 10 | 106 | 2 | -9 | 1.1 | -12
CC(C)Cc1ccc(/C=C/C(=O)N2CCCCC2)cc1 | -6 | 139* | 3 | -7 | 4.2* | 86
COc1ccc(C2=NN(CC(=O)NCc3ccco3)C(=O)CC2)cc1 | -3 | 93 | 5 | · | 1.1 | -3
CN1CCN(C(=O)c2ccccc2NC(=O)Cc2ccccc2)CC1 | 4 | 99 | 10* | 18 | 1.1 | 10
O=C1c2ccccc2C(=O)N1CCOc1ccccc1 | -4 | 135* | 6 | · | · | 11
O=C(Nc1cccc(F)c1)c1ccc2c(c1)OCO2 | -4 | 118 | 3 | -22 | 3.5* | 62
O=C(Oc1ccccc1)c1ccc(NC(=O)c2ccco2)cc1 | -4 | 136* | -4 | -5 | 1.4 | 2
C/C(O)=C\c1nc2ccccc2oc1=O | -4 | 96 | 3 | -8 | 3.6* | -1
CC(C)NS(=O)(=O)c1ccc(CCC(=O)NCc2ccco2)cc1 | -5 | 97 | 2 | -36 | 1.2 | 26
SMILES | p97 ATPase inh | STAT1 activator | Wee1 degr inh | MDM2 E3 inh | NF-kB expr up | APP 5'UTR act
CC(C)c1nc2ccc(Br)cn2c1NC1CCCC1 | -1 | 94 | -1 | -5 | 1 | -7
Cc1ccc(NC(=O)C2C(c3ccccc3)C2(Cl)Cl)c(C)c1 (centres undefined) | -1 | 98 | 2 | -8 | 0.73 | 18
CCN(Cc1ccncc1)Cc1c(O)ccc2cc(Br)ccc12 | 5 | 101 | -3 | 2 | 0.99 | 18
Cc1cccc(/C=N/NC(=O)Cc2cccs2)c1 | -1 | · | -2 | -10 | · | ·
Cc1nn(-c2nc3ccccc3s2)c(N)c1-c1ccc(Cl)cc1 | 4 | 126 | 0 | 3 | 1.8 | -8
Cc1ccc(-c2nc(=S)c3c(n2Cc2ccco2)CCCC3)cc1 | -1 | 100 | 2 | -11 | 1.8 | -4
O=C(NC(=S)Nc1ccc(Cl)cn1)c1cccs1 | -3 | 194* | 2 | 1 | 4* | 186*
Oc1ccc(-c2nnc(-c3ccc(O)cc3)nn2)cc1 | 1 | 95 | 1 | -53 | 6.1* | 119
COc1cc(NC(=O)C/C(C)=N/NC(=O)C(=O)NCCO)c(OC)cc1Cl | 6 | · | -3 | -9 | · | ·
CN(C)c1ccc(NC(=S)NC(=O)/C=C/c2ccc(Cl)cc2)cc1 | 1 | 142* | 2 | 4 | 1.8 | 69
CC(=O)Oc1ccc(Cl)cc1/C=C/c1ccc2ccccc2n1 | 11 | 95 | 0 | -8 | 7.3* | 88
COc1cccc2cc(-c3csc(NC(=O)CCC(=O)NCCCN4CCC(C)CC4)n3)c(=O)oc12 | -2 | · | -2 | · | · | ·
O=C(O)CC1SC(N/N=C/c2ccc(Br)cc2)NC1=O (centres undefined) | 8 | 100 | -4 | 3 | 1.1 | 31
CCCCN(C(C)=O)c1c(N)n(CCC)c(=O)n(CC(=O)Nc2cc(Cl)cc(Cl)c2)c1=O | 1 | 100 | 12* | 5 | 1.1 | -16
CCOC(=O)c1cc(-c2ccc(N)cc2)sc1N | 5 | 139* | 0 | -11 | 3 | 19
CC(C)C(c1nnnn1Cc1ccc(F)cc1)N1CCN(c2ccc(O)cc2)CC1 (centres undefined) | 6 | 100 | -1 | -5 | 2.3 | -4
CCOC(=O)c1sc(-c2ccc(Br)cc2)cc1N | -10 | 137* | 5 | -14 | 2.5 | 77
COc1cccc(C(=O)Nc2nc3ccccc3[nH]2)c1 | -11 | 60 | -1 | -73 | 2.5 | 150*
CCOC(=O)c1c(-c2ccccc2)nc2cc(C)ccn12 | -3 | 133* | 2 | -14 | 2 | 57
COc1ccc(Cl)cc1C(=O)Nc1ccc2c(c1)OCO2 | 4 | 135* | -4 | -4 | 1.2 | 39
Cc1ccc(C(=O)NC(=S)Nc2cc(-c3nc4ccccc4s3)ccc2C)cc1 | 0 | 115 | -2 | -25 | 4* | 120
O=C(NCCCN1CCOCC1)c1ccc(CSc2ccc(Cl)cc2)cc1 | -2 | 94 | -1 | -29 | 1 | -19
